Results as given in ChEMBL document CHEMBL5108039, “Piperazine tethered bergenin heterocyclic hybrids: design, synthesis, anticancer activity, and molecular docking studies” (RSC Med Chem, 2022).

Assays:
[1] = system: A549; test: Cytotoxicity against human A549 cells assessed as cell growth inhibition; format: functional, cell-based
How it was run: (§1)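 Compounds were dissolved in sterile DMSO as 10 mg ml−1 stocks and tested in vitro for cytotoxicity in a cell-line panel, with DMSO (0.01%) as vehicle control and doxorubicin as standard. Mean IC50 values were reported, and the normal lung epithelial cells were tested up to 100 μM.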

[2] = system: SCC-9; test: Cytotoxicity against human SCC-9 cells assessed as cell growth inhibition; format: functional, cell-based
How it was run: (§2)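 Compounds were dissolved in sterile DMSO as 10 mg ml−1 stocks and tested for in vitro growth inhibition of human cancer cell lines. Doxorubicin was the standard drug and DMSO (0.01%) the vehicle control. IC50 values are reported as means.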

[3] = system: CAL-27; test: Cytotoxicity against human CAL-27 cells assessed as cell growth inhibition; format: functional, cell-based; how it was run: as §2
[4] = system: MCF7; test: Cytotoxicity against human MCF7 cells assessed as cell growth inhibition; format: functional, cell-based; how it was run: as §2
[5] = Cytotoxicity against human BEAS-2B cells assessed as cell growth inhibition; format: toxicity, cell-based; how it was run: as §1
[6] = system: HCT-15; test: Cytotoxicity against human HCT-15 cells assessed as cell growth inhibition; format: functional, cell-based; how it was run: as §2

Compound: COc1c(O)c(CN2CCN(CC(=O)Nc3nc(-c4ccc(Cl)cc4)cs3)CC2)c2c(c1O)C1O[C@H](CO)[C@@H](O)[C@H](O)C1OC2=O (stereo partly specified)
- IC50 [1]: 49.9 µM
- IC50 [2]: > 100 µM
- IC50 [3]: 46.6 µM
- IC50 [4]: 37.3 µM
- IC50 [5]: > 100 µM
- IC50 [6]: > 100 µM

Compound: COc1c(O)c(CN2CCN(CC(=O)Nc3nc4c(Cl)cccc4s3)CC2)c2c(c1O)C1O[C@H](CO)[C@@H](O)[C@H](O)C1OC2=O (stereo partly specified)
- IC50 [1]: 22.5 µM
- IC50 [2]: 17.4 µM
- IC50 [3]: 15.4 µM
- IC50 [4]: 19.6 µM
- IC50 [5]: 21.7 µM
- IC50 [6]: 30.2 µM

Compound: COc1c(O)cc2c(c1O)C1O[C@H](CO)[C@@H](O)[C@H](O)C1OC2=O (stereo partly specified)
- IC50 [1]: > 100 µM
- IC50 [2]: > 100 µM
- IC50 [3]: > 100 µM
- IC50 [4]: > 100 µM
- IC50 [5]: > 100 µM
- IC50 [6]: > 100 µM

Compound: COc1c(O)c(CN2CCN(CC(=O)Nc3nc4ccc(Cl)cc4s3)CC2)c2c(c1O)C1O[C@H](CO)[C@@H](O)[C@H](O)C1OC2=O (stereo partly specified)
- IC50 [1]: 65.6 µM
- IC50 [2]: 32.6 µM
- IC50 [3]: > 100 µM
- IC50 [4]: 64.1 µM
- IC50 [5]: 44.2 µM
- IC50 [6]: 97.6 µM

Compound: COc1c(O)c(CN2CCN(S(=O)(=O)c3ccc(F)c(F)c3)CC2)c2c(c1O)C1O[C@H](CO)[C@@H](O)[C@H](O)C1OC2=O (stereo partly specified)
- IC50 [1]: > 100 µM
- IC50 [2]: > 100 µM
- IC50 [3]: > 100 µM
- IC50 [4]: > 100 µM
- IC50 [5]: > 100 µM
- IC50 [6]: > 100 µM

Compound: COc1c(O)c(CN2CCN(S(=O)(=O)c3ccc(OC(F)(F)F)cc3)CC2)c2c(c1O)C1O[C@H](CO)[C@@H](O)[C@H](O)C1OC2=O (stereo partly specified)
- IC50 [1]: > 100 µM
- IC50 [2]: > 100 µM
- IC50 [3]: > 100 µM
- IC50 [4]: > 100 µM
- IC50 [5]: > 100 µM
- IC50 [6]: > 100 µM

Compound: COc1c(O)c(CN2CCN(CC(=O)Nc3nc4c(C)cccc4s3)CC2)c2c(c1O)C1O[C@H](CO)[C@@H](O)[C@H](O)C1OC2=O (stereo partly specified)
- IC50 [1]: > 100 µM
- IC50 [2]: > 100 µM
- IC50 [3]: 81.2 µM
- IC50 [4]: > 100 µM
- IC50 [5]: > 100 µM
- IC50 [6]: > 100 µM

Compound: COc1c(O)c(CN2CCN(CC(=O)Nc3nc4ccc([N+](=O)[O-])cc4s3)CC2)c2c(c1O)C1O[C@H](CO)[C@@H](O)[C@H](O)C1OC2=O (stereo partly specified)
- IC50 [1]: > 100 µM
- IC50 [2]: 37.6 µM
- IC50 [3]: 30.5 µM
- IC50 [4]: > 100 µM
- IC50 [5]: 58.6 µM
- IC50 [6]: 85.9 µM

Compound: COc1c(O)c(CN2CCN(S(=O)(=O)c3ccc(F)c(F)c3F)CC2)c2c(c1O)C1O[C@H](CO)[C@@H](O)[C@H](O)C1OC2=O (stereo partly specified)
- IC50 [1]: > 100 µM
- IC50 [2]: > 100 µM
- IC50 [3]: > 100 µM
- IC50 [4]: > 100 µM
- IC50 [5]: > 100 µM
- IC50 [6]: > 100 µM

Compound: COc1c(O)c(CN2CCN(S(=O)(=O)c3ccccc3)CC2)c2c(c1O)C1O[C@H](CO)[C@@H](O)[C@H](O)C1OC2=O (stereo partly specified)
- IC50 [1]: > 100 µM
- IC50 [2]: > 100 µM
- IC50 [3]: 85.5 µM
- IC50 [4]: > 100 µM
- IC50 [5]: > 100 µM
- IC50 [6]: > 100 µM

Compound: COc1ccc(S(=O)(=O)N2CCN(Cc3c(O)c(OC)c(O)c4c3C(=O)OC3C4O[C@H](CO)[C@@H](O)[C@@H]3O)CC2)cc1OC (stereo partly specified)
- IC50 [1]: > 100 µM
- IC50 [2]: > 100 µM
- IC50 [3]: > 100 µM
- IC50 [4]: > 100 µM
- IC50 [5]: > 100 µM
- IC50 [6]: > 100 µM

Compound: COc1c(O)c(CN2CCN(S(=O)(=O)c3ccc([N+](=O)[O-])cc3)CC2)c2c(c1O)C1O[C@H](CO)[C@@H](O)[C@H](O)C1OC2=O (stereo partly specified)
- IC50 [1]: > 100 µM
- IC50 [2]: > 100 µM
- IC50 [3]: 91.6 µM
- IC50 [4]: > 100 µM
- IC50 [5]: > 100 µM
- IC50 [6]: > 100 µM

Compound: COc1ccc2nc(NC(=O)CN3CCN(Cc4c(O)c(OC)c(O)c5c4C(=O)OC4C5O[C@H](CO)[C@@H](O)[C@@H]4O)CC3)sc2c1 (stereo partly specified)
- IC50 [1]: > 100 µM
- IC50 [2]: > 100 µM
- IC50 [3]: > 100 µM
- IC50 [4]: > 100 µM
- IC50 [5]: > 100 µM
- IC50 [6]: > 100 µM

Compound: COc1c(O)c(CN2CCN(S(=O)(=O)c3ccc(C)cc3)CC2)c2c(c1O)C1O[C@H](CO)[C@@H](O)[C@H](O)C1OC2=O (stereo partly specified)
- IC50 [1]: > 100 µM
- IC50 [2]: > 100 µM
- IC50 [3]: 56.8 µM
- IC50 [4]: > 100 µM
- IC50 [5]: 51.6 µM
- IC50 [6]: > 100 µM

Compound: COc1c(O)c(CN2CCN(S(=O)(=O)c3cccc4ccccc34)CC2)c2c(c1O)C1O[C@H](CO)[C@@H](O)[C@H](O)C1OC2=O (stereo partly specified)
- IC50 [1]: > 100 µM
- IC50 [2]: > 100 µM
- IC50 [3]: 74 µM
- IC50 [4]: > 100 µM
- IC50 [5]: > 100 µM
- IC50 [6]: > 100 µM

Compound: COc1c(O)c(CN2CCN(CC(=O)Nc3nc4ccccc4s3)CC2)c2c(c1O)C1O[C@H](CO)[C@@H](O)[C@H](O)C1OC2=O (stereo partly specified)
- IC50 [1]: > 100 µM
- IC50 [2]: 64.8 µM
- IC50 [3]: 91.2 µM
- IC50 [4]: > 100 µM
- IC50 [5]: 97.3 µM
- IC50 [6]: > 100 µM

Compound: COc1c(O)c(CN2CCN(CC(=O)Nc3nc(-c4cccc5ccccc45)cs3)CC2)c2c(c1O)C1O[C@H](CO)[C@@H](O)[C@H](O)C1OC2=O (stereo partly specified)
- IC50 [1]: > 100 µM
- IC50 [2]: 65.5 µM
- IC50 [3]: 57.2 µM
- IC50 [4]: > 100 µM
- IC50 [5]: 83.5 µM
- IC50 [6]: 86.2 µM

Compound: COc1c(O)c(CN2CCN(S(=O)(=O)c3ccc(F)c(Cl)c3)CC2)c2c(c1O)C1O[C@H](CO)[C@@H](O)[C@H](O)C1OC2=O (stereo partly specified)
- IC50 [1]: > 100 µM
- IC50 [2]: > 100 µM
- IC50 [3]: 92.9 µM
- IC50 [4]: > 100 µM
- IC50 [5]: > 100 µM
- IC50 [6]: > 100 µM

Compound: COc1ccc(S(=O)(=O)N2CCN(Cc3c(O)c(OC)c(O)c4c3C(=O)OC3C4O[C@H](CO)[C@@H](O)[C@@H]3O)CC2)cc1 (stereo partly specified)
- IC50 [1]: > 100 µM
- IC50 [2]: > 100 µM
- IC50 [3]: > 100 µM
- IC50 [4]: > 100 µM
- IC50 [5]: > 100 µM
- IC50 [6]: > 100 µM

Compound: COc1c(O)c(CN2CCN(S(=O)(=O)c3ccc(Br)cc3)CC2)c2c(c1O)C1O[C@H](CO)[C@@H](O)[C@H](O)C1OC2=O (stereo partly specified)
- IC50 [1]: > 100 µM
- IC50 [2]: > 100 µM
- IC50 [3]: > 100 µM
- IC50 [4]: > 100 µM
- IC50 [5]: 22.4 µM
- IC50 [6]: > 100 µM

Compound: COc1c(O)c(CN2CCN(CC(=O)Nc3nc4ccc(F)cc4s3)CC2)c2c(c1O)C1O[C@H](CO)[C@@H](O)[C@H](O)C1OC2=O (stereo partly specified)
- IC50 [1]: > 100 µM
- IC50 [2]: > 100 µM
- IC50 [3]: 53 µM
- IC50 [4]: > 100 µM
- IC50 [5]: > 100 µM
- IC50 [6]: > 100 µM

Compound: COc1c(O)c(CN2CCN(S(=O)(=O)c3cccs3)CC2)c2c(c1O)C1O[C@H](CO)[C@@H](O)[C@H](O)C1OC2=O (stereo partly specified)
- IC50 [1]: > 100 µM
- IC50 [2]: > 100 µM
- IC50 [3]: > 100 µM
- IC50 [4]: > 100 µM
- IC50 [5]: > 100 µM
- IC50 [6]: > 100 µM

Compound: CCOc1ccc2nc(NC(=O)CN3CCN(Cc4c(O)c(OC)c(O)c5c4C(=O)OC4C5O[C@H](CO)[C@@H](O)[C@@H]4O)CC3)sc2c1 (stereo partly specified)
- IC50 [1]: > 100 µM
- IC50 [2]: > 100 µM
- IC50 [3]: 83.7 µM
- IC50 [4]: > 100 µM
- IC50 [5]: > 100 µM
- IC50 [6]: > 100 µM

Compound: COc1c(O)c(CN2CCN(S(=O)(=O)c3ccc(C(F)(F)F)cc3)CC2)c2c(c1O)C1O[C@H](CO)[C@@H](O)[C@H](O)C1OC2=O (stereo partly specified)
- IC50 [1]: > 100 µM
- IC50 [2]: > 100 µM
- IC50 [3]: 68.6 µM
- IC50 [4]: > 100 µM
- IC50 [5]: > 100 µM
- IC50 [6]: > 100 µM

Compound: COc1c(O)c(CN2CCN(CC(=O)Nc3nc(-c4ccc5ccccc5c4)cs3)CC2)c2c(c1O)C1O[C@H](CO)[C@@H](O)[C@H](O)C1OC2=O (stereo partly specified)
- IC50 [1]: 40.6 µM
- IC50 [2]: > 100 µM
- IC50 [3]: 42.7 µM
- IC50 [4]: 25.2 µM
- IC50 [5]: > 100 µM
- IC50 [6]: > 100 µM

Compound: COc1c(O)c(CN2CCN(S(=O)(=O)c3ccc(F)cc3Cl)CC2)c2c(c1O)C1O[C@H](CO)[C@@H](O)[C@H](O)C1OC2=O (stereo partly specified)
- IC50 [1]: > 100 µM
- IC50 [2]: > 100 µM
- IC50 [3]: > 100 µM
- IC50 [4]: > 100 µM
- IC50 [5]: > 100 µM
- IC50 [6]: > 100 µM
